Source: PubChem (several laboratories)
Redox H2O2 prof: compounds producing H2O2 with reducing agent – biochemical, NIH compound library profiling, artefact control for MLSCN library redox annotation, primary screen; DTT-dependent redox cycling H2O2, phenol red/HRP absorbance; 100% = 100 µM peroxide control, 0% = buffer; activation, % at 10 µM; hit rate 0.03% among 200,000; AID 878;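 active = activation of at least 50% relative to the plate's high and low controls in the primary single-dose screen; inactive = activation below 50%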;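 note: compound incubated with DTT at 0.8 mM final as the reducing agent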
L major viab: Leishmania major promastigote growth inhibition. Leishmania major promastigotes, resazurin fluorescence viability. inhibition, % at 10 µM. hit rate 9% among 200,000. AID 1063;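 note: promastigotes grown with compound for 44 hours at 28 °C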
Diaphorase inh: inhibits diaphorase or chemically oxidizes, flagging diaphorase assay artifacts | inhibition, % at 20 µM | AID 1217 | hit rate 0.69% among 190,000 | diaphorase resazurin-to-resorufin fluorescence, NADH, 16 min; bacterial (C. kluyveri) enzyme, not human;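 active = primary screen inhibition at 20 µM above a set limit, cut at about 50% in these data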;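 note: plate controls were DMSO with full reaction for no effect and wells lacking NADH for full effect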
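controls = No-NADH positive control and DMSO neutral control | system = Clostridium kluyveri diaphorase enzyme | timing = reaction incubation of 16 min at room temperature | signal = resorufin fluorescence 544/590 nm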
PfG6PD inh: PfG6PD (Plasmodium falciparum) enzyme inhibition; PfGluPho enzyme, NADPH resazurin-diaphorase fluorescence; inhibition, % at 20 µM; hit rate 0.78% among 350,000; AID 504690;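 active = inhibition reaching at least a set limit at 20 µM in the primary screen, cut at about 59% in these data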;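 note: 0% = DMSO wells with substrate and 100% = DMSO wells lacking glucose-6-phosphate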
Diaph act CS: activates diaphorase or chemically reduces, flagging diaphorase assay artifacts; AID 1229; Diaphorase/resazurin coupled assay, resorufin fluorescence, 16 min; active compounds read high; 1 = vehicle wells, 0 = NADH-free wells; activation factor at 20 µM; hit rate 0.005% among 190,000;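 active = diaphorase activity raised at least twofold by the compound at 20 µM; inactive = activation factor below 2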
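Material: Clostridium kluyveri diaphorase, purified enzyme; Quantity: enzyme 0.07 U/mL final; Medium: HEPES pH 7.4 buffer with MgCl2 and Tween 20; Dosing: single compound dose of 20 µM, 1% DMSO final; Schedule: 16 min reaction at room temperature; Measured by: red resorufin fluorescence at 544/590 nm excitation/emission.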
G6PDH counter: counter-screen for G6PDH assay hits: L. mesenteroides G6PDH inhibition. Purified L. mesenteroides G6PDH, diaphorase/resazurin coupled fluorescence, 45 min. inhibition, % at 5 µM. hit rate 0.12% among 200,000. AID 1020
An asterisk follows results filed as active; · = no result given. Many of the other results were omitted from the sample, so hits are more common in it than they were. Cut-off read from the data, not from the text of the source, unless noted: active = inhibition above about 50%; inactive = the rest.

SMILES	Redox H2O2 prof	L major viab	Diaphorase inh	PfG6PD inh	Diaph act CS	G6PDH counter
Cc1nc(C)c(/C(O)=C/c2nc3ccccc3oc2=O)s1	0	76*	14	-26	0.9	-9
Cc1cc(C)n2nc(C(=O)OCC(=O)N(CC(C)C)C3CCS(=O)(=O)C3)nc2n1 (stereo not given)	·	·	·	-13	·	·
CC(C)n1c(/C=C/c2ccccc2)nc2ccccc21	0	50*	15	28	0.9	-15
COc1ccccc1C1c2c(C)nn(-c3ccccc3)c2NC(=O)C1NC(=O)c1ccccc1 (stereo not given)	·	75*	2	13	1	2
COc1ccccc1NC(=O)c1ccc(NC(=O)CSc2n[nH]c(N)n2)cc1	0	65*	6	10	0.9	8
O=C(Nc1ccncc1)C1CCN(S(=O)(=O)c2c(Cl)cccc2Cl)CC1	·	·	·	-15	·	·
Oc1ccccc1C1=Nc2nc3ccccc3n2C(c2ccccc2)C1 (stereo not given)	1	91*	36	9	0.6	-14
CCOC(=O)Cc1csc(NC(=S)NC(=O)c2ccc([N+](=O)[O-])cc2)n1	0	75*	44	-20	0.6	18
CCc1cc2c(=O)[nH]c(N3CCCC3)nc2s1	0	-6	9	-4	0.9	9
Clc1ccccc1C1Nc2cccc3cccc(c23)N1	·	·	·	21	·	·
Cc1cccc(C2c3[nH]c4ccccc4c3CCN2Cc2cccn2-c2ncccn2)c1 (stereo not given)	-1	59*	1	-2	1	3
CCC1(c2ccc(C)cc2)NC(=O)N(C(C)C(=O)Nc2ccc(N3CCOCC3)cc2)C1=O (stereo not given)	·	·	·	-8	·	·
OCC1CCCCN1C(=S)Nc1cccc(Cl)c1 (stereo not given)	0	-1	10	12	0.9	10
N#CC1=C(N)N(c2ccccc2)C(c2cccc([N+](=O)[O-])c2)C1(C#N)C#N (stereo not given)	2	54*	17	4	0.8	1
N#C/C(=C/c1ccc(-c2cc(C(=O)O)cc(C(=O)O)c2)o1)c1nc2ccccc2s1	-1	4	61*	·	0.4	8
CCCn1c(-c2cccc(F)c2)nc2c1c(=O)[nH]c(=O)n2Cc1ccccc1	·	·	·	-1	·	·
CC1(C)CC(=O)C2=C(C1)N(c1ccc(F)cc1)C(=O)C2(NC(=O)c1ccccc1)C(F)(F)F (stereo not given)	0	-3	15	·	0.8	9
S=C(NCCc1ccccc1)N1CCn2cccc2C1c1cccnc1 (stereo not given)	0	95*	5	22	0.9	1
CN(CC1CCOCC1)C(=O)CC1C(=O)NCCN1Cc1ccc(-c2ccccc2)cc1 (stereo not given)	-1	-3	16	26	0.8	9
CC(C)N1C(=O)C(=O)N(CC(=O)N2c3ccccc3NC(=O)CC2C)C1=O (stereo not given)	·	·	·	3	·	·
CCc1noc(C)c1C(=O)N(CC(C)C)c1c(N)n(Cc2ccccc2)c(=O)[nH]c1=O	·	·	·	-9	·	·
O=C(NC(=S)Nc1ccc(N2CCCCC2)cc1)c1ccc2c(c1)OCCO2	-1	64*	23	12	0.8	-1
CCC(c1nnnn1C1CCCCC1)N1CCN(C(=O)c2ccco2)CC1 (stereo not given)	·	·	·	-9	·	·
COc1ccccc1C1CC(=O)Nc2cc(C)c(C)cc21 (stereo not given)	·	·	·	3	·	·
OCC1(Cc2ccc(Cl)cc2)CCN(Cc2ccc(F)c(F)c2)CC1	·	·	·	16	·	·
SMILES	Redox H2O2 prof	L major viab	Diaphorase inh	PfG6PD inh	Diaph act CS	G6PDH counter
C/C(=N/OC(=O)c1ccc(Cl)cc1Cl)c1oc(C)nc1C	·	·	·	4	·	·
COCC(=O)NC1CC2CCCC(C1)N2Cc1ccccc1 (stereo not given)	-1	0	12	10	0.9	-3
C=CCN1C(=S)CC(c2ccccc2)=Nc2ccccc21	·	·	·	0	·	·
Cc1nc2nc(-c3ccc(Cl)cc3)[nH]n2c(=O)c1Cc1ccccc1	2	-8	8	14	0.9	-10
Cc1nc2ncnn2c(N2CCN(C(c3ccccc3)c3ccccc3)CC2)c1C	0	68*	1	-8	1	-1
CCN(CC)c1ccc(S(=O)(=O)N(CC)CC)cc1NC(=O)C1CCCC1	0	61*	16	-11	0.8	6
CC1(C)Cc2c(C#N)c(N3CCCC3)nc(-c3ccco3)c2CO1	-1	4	55*	·	0.5	0
Cc1cccc(CN2C(=O)N/C(=C/c3ccc(C)s3)C2=O)c1	-18	8	-1	3	1	1
CCOc1ccccc1Oc1c(C)oc2c(CN3CCN(C)CC3)c(O)ccc2c1=O	0	75*	5	-5	1	8
COP(=O)(OC)c1nc(-c2cccc3ccccc23)oc1NCCc1ccccc1	0	71*	15	3	0.8	9
CCCC(CCC)C(=O)NC1CCN(Cc2ccccc2)CC1	-1	88*	-3	1	1	7
CCOc1ccc(C(=O)Nc2cc(-c3nc4ccccc4[nH]3)ccc2Cl)cc1[N+](=O)[O-]	0	96*	16	37	0.8	-15
CC(C)c1cc(C(=O)NNC(=S)NCc2ccco2)c(O)c(C(C)C)c1	0	-5	23	-24	0.8	22
CCCCOc1ccc(CC2CCC(=O)NC2=O)cc1 (stereo not given)	1	0	15	-6	0.8	1
COc1cc(Nc2ccccc2Cl)c([N+](=O)[O-])nc1[N+](=O)[O-]	0	83*	20	4	0.8	0
Nc1c(C(=O)NC2CC2)sc2nc3c(c(-c4ccco4)c12)CC/C3=C/c1ccco1	4	-2	87*	36	0.1	13
Cc1ccc(Cn2ncc3c(N4CCN(Cc5ccc(Cl)cc5)CC4)ncnc32)cc1	0	69*	21	23	0.8	7
OC(COCc1ccc2c(c1)OCO2)CN1CCC(Cc2ccccc2)CC1 (stereo not given)	0	87*	5	0	1	-1
CCC(=O)N1CCN(c2ccccc2NC(=S)NC(=O)c2cccc([N+](=O)[O-])c2)CC1	0	61*	38	-2	0.6	1
O=C(CN(Cc1ccccc1)S(=O)(=O)c1ccc(F)cc1)NCc1cccnc1	·	·	·	13	·	·
O=C(Nc1ccc(F)cc1)N1CCN(C/C=C/c2ccccc2)CC1	2	29	14	-1	0.9	6
CCOc1cc(/C=N/n2cnnc2)ccc1OS(=O)(=O)c1ccc(C)cc1	-2	79*	19	10	0.8	8
Cc1ccc(-c2nc3ncccc3o2)cc1NC(=O)Cc1ccc(Cl)cc1	2	-6	-12	1	1.1	6
